Converted amounts (≈) assume the structure as drawn.
Assays:
LoVo [1] = test: In vitro cytotoxicity on human colon adenocarcinoma (LoVo ) tumor cell line.; type: functional, cell-based
MX1 [2] = test: In vivo antitumor activity was measured on MX-1 human mammary carcinoma cells. TWI%=tumor weight inhibition. Optimal dose 120 mg/kg/day.; type: functional
P388 [3] = test: In vivo antitumor activity was measured on systemic P388 murine leukemia cells. Optimal dose 90 mg/kg/day.; type: functional, Mus musculus
Procedure, shortened: (§1)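 CD2F1 male mice given 10⁶ P388 leukemia cells iv (day 0); drug given iv on days 1, 4 and 7. Survival expressed as T/C% = median survival time of treated / median survival of controls × 100, reported at optimal dose (mg/kg/day) or maximum tested dose.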

LoVo [4] = test: Resistance index measured as the ratio of IC50 of LoVo/Dx cell line to that of LoVo cell line.; type: functional, Homo sapiens
LoVo/Dx (Homo sapiens) = test: cells
P388 [5] = test: In vivo antitumor activity was measured on systemic P388 murine leukemia cells. Optimal dose 40 mg/kg/day.; type: functional, Mus musculus; conditions: in the assay text read “6 mg/kg/day” for “40 mg/kg/day”; procedure, shortened: as §1
MX1 [6] = test: In vivo antitumor activity was measured on MX-1 human mammary carcinoma cells. TWI%=tumor weight inhibition. Optimal dose 11 mg/kg/day.; type: functional
P388 [7] = test: In vivo antitumor activity was measured on systemic P388 murine leukemia cells. Optimal dose 9 mg/kg/day.; type: functional, Mus musculus; procedure, shortened: as §1
MX1 [8] = test: In vivo antitumor activity was measured on MX-1 human mammary carcinoma cells. TWI%=tumor weight inhibition. Optimal dose 4.5 mg/kg/day.; type: functional
P388 [9] = test: In vivo antitumor activity was measured on systemic P388 murine leukemia cells. Optimal dose 2 mg/kg/day.; type: functional, Mus musculus; procedure, shortened: as §1
MX1 [10] = test: Antitumor activity was measured on MX-1 human mammary carcinoma cells. TWI%=tumor weight inhibition. Optimal dose at 13.5 mg/kg/day; type: functional
P388 [11] = test: In vivo antitumor activity was measured on systemic P388 murine leukemia cells. Optimal dose at 13.5 mg/kg/day; type: functional, Mus musculus; procedure, shortened: as §1

SMILES | IC50 (LoVo [1]) [µg/mL] | TWI (MX1 [2]) [%] | T/C (P388 [3]) [%] | RI (LoVo [4]) | IC50 (LoVo/Dx (Homo sapiens)) [µg/mL] | T/C (P388 [5]) [%] | TWI (MX1 [6]) [%] | T/C (P388 [7]) [%] | TWI (MX1 [8]) [%] | T/C (P388 [9]) [%] | TWI (MX1 [10]) [%] | T/C (P388 [11]) [%]
O=C1c2ccncc2-c2nn(CCNCCO)c3ccc(NCCO)c1c23 | 53.1 (≈ 145 µM) | 49 | 113 | >1.9 | > 100 | – | – | – | – | – | – | –
CNCCn1nc2c3c(c(NCCNCCO)ccc31)C(=O)c1ccncc1-2 | 0.29 (≈ 0.762 µM) | – | – | 109 | 31.6 (≈ 83.1 µM) | 181 | – | – | – | – | – | –
CN(C)CCNc1ccc2c3c(nn2CCN)-c2cnccc2C(=O)c13 | 0.3 (≈ 0.856 µM) | – | – | 53 | 15.9 (≈ 45.4 µM) | – | 80 | 231 | – | – | – | –
CN(C)CCn1nc2c3c(c(NCCN)ccc31)C(=O)c1ccncc1-2 | 0.16 (≈ 0.457 µM) | – | – | 27 | 4.3 (≈ 12.3 µM) | – | – | – | 87 | 213 | – | –
Cl.Cl.O=C1c2c(O)cccc2-c2nn(CCNCCO)c3ccc(NCCNCCO)c1c23 | 0.053 | – | – | 840 | 44.5 | – | – | – | – | – | 95 | 147
